Reference: PMC7693203 (Epilepsia, 2020)
Like-named read-outs stand apart in the source and are kept apart here. Marks after values point to notes of the source that are not given here.

What was measured:
CYP2C19 [1] = target: T1, CYP2C19 (Homo sapiens, UniProt P33261); assay: clinical; details: in vivo, 750 mg
CYP3A4 [2] = target: T2, CYP3A4 (Homo sapiens, UniProt P08684); details: result in words, cited from earlier work
[3] = not given; remark: listed apart in the source
CYP2C19 [4] = target: T1, CYP2C19; details: human liver microsomes; result in words; cited from earlier work
CYP3A4/2C19 [5] = details: result in words
UGT1A9 = details: in vitro; result in words; cited from earlier work
CYP3A4 [6] = target: T2, CYP3A4; details: result in words
[7] = not given; remark: listed apart in the source
[8] = cited from earlier work
UGT2B7 = details: in vitro; result in words; cited from earlier work
[9] = cited from earlier work; for Abdominal pain / Chromaturia / Diarrhea / Fatigue / Flatulence / Headache / Hepatic enzyme increased / Nausea / Somnolence: healthy volunteers
[10] = Other safety parameters for all six trials; assay type: in vivo, human; details: result in words
In short: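 Safety was assessed in open-label, fixed-sequence phase 1 trials in healthy volunteers and in randomized, double-blind, placebo-controlled phase 2 trials in epilepsy patients. Assessments covered treatment-emergent adverse events, clinical laboratory evaluations, vital signs, 12-lead ECGs, physical examinations and the C-SSRS questionnaire. The safety population comprised subjects given at least one dose. In CYP3A4 trials, volunteers also needed at least one postdose assessment.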

CYP3A4/2C19 [11] = assay: clinical; details: human, in vivo, 750 mg
[12] = cited from earlier work; remark: listed apart in the source
CYP3A4 [13] = target: T2, CYP3A4; assay: clinical; details: in vivo, 750 mg
[14] = trial 17074, healthy volunteers, N = 16
[15] = trial 17028, healthy volunteers, N = 16
[16] = trial 17075, healthy volunteers, N = 32
[17] = trial 1428, patients with epilepsy, N = 16
[18] = trial 1428, patients with epilepsy, N = 20
[19] = trial 1543, healthy volunteers, N = 77
[20] = trial 1543 groups 1 + 2 (DDI CLB), n = 27
[21] = trial 1543 groups 3 + 4 (DDI STP), n = 24
[22] = trial 1543 groups 5 + 6 (DDI VPA), n = 26
[23] = trial 1447, patients with epilepsy, N = 28
[24] = trial 1447, patients with epilepsy, N = 34

T2 sequence (P08684 whole entry): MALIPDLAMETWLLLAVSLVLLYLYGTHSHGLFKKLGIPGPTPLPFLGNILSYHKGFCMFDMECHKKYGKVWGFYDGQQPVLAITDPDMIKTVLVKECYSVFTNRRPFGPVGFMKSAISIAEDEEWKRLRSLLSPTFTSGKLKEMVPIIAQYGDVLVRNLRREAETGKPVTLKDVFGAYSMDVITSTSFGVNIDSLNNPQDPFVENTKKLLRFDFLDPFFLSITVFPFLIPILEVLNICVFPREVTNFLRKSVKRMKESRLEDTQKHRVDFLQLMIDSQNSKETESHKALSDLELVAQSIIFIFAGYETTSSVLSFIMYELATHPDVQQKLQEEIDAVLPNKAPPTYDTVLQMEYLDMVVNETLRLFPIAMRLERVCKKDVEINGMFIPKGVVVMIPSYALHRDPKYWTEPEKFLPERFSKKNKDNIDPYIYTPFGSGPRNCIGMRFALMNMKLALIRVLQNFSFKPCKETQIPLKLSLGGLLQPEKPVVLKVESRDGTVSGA
T1 sequence (P33261 whole entry): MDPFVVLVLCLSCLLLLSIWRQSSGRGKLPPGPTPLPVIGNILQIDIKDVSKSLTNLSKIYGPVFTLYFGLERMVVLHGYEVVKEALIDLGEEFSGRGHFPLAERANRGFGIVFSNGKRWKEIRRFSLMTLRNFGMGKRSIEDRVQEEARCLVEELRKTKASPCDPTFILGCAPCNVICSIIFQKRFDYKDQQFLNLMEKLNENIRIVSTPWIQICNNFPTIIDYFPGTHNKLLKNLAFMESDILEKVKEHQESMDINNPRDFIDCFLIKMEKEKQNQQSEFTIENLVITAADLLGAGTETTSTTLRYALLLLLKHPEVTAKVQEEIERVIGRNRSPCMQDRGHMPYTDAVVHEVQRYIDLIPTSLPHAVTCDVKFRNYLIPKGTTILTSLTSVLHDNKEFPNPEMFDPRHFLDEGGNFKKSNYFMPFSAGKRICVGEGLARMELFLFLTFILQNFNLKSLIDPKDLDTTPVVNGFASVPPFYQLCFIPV

For `C=C(C)[C@@H]1CCC(C)=C[C@H]1c1c(O)cc(CCCCC)cc1O` [CBD, cannabidiol], the half-life (CYP2C19 [1]) is listed as 2.13 days, the “inhibition of CYP3A4” value (CYP3A4 [2]; human liver microsomes) is listed as “potently inhibits” and the “inhibition of CYP3A4” value (CYP3A4 [2]; in vitro data) is listed as “potent inhibitor”. The “AEs leading to withdrawal” value [14] was 0 (0) n (%), the Abdominal pain [14] was 0 (0) n (%) and the Death [14] was 0 (0) n (%). For the same compound, the Diarrhea [14] was 3 (19) n (%), the Fatigue [14] was 0 (0) n (%) and the Flatulence [14] was 0 (0) n (%). For the same compound, the Headache [14] was 2 (13) n (%), the Hepatic enzyme increased [14] was 0 (0) n (%) and the Nausea [14] was 4 (25) n (%). For the same compound, the “Patient with at least 1 AE” value [14] was 16 (100) n (%), the “Serious AEs” value [14] was 0 (0) n (%) and the “Severe AEs” value [14] was 0 (0) n (%). The Somnolence [14] was 4 (25) n (%), the Chromaturia (trial 17074, healthy volunteers, N = 16, rifampicin coadministered) was 13 (81) n (%) and the “healthy volunteers reporting AEs” value (trial 17074, overall, 16 subjects, CBD as two single doses) was 100%. The “healthy volunteers reporting AEs” value (trial 17074, after CBD alone, during RIF treatment, or after CBD and RIF, of 16) was 44%, the “elevations in transaminase levels as AEs or laboratory evaluations” value (trial 17074, result in words) was “no reports” and the “elevation in AST levels observed” value ([3]; trial 17028) was “four”. The “elevations in alanine aminotransferase levels observed” value ([3]; trial 17028) was “three”, the “AEs leading to withdrawal” value [3, 15] was 2 (13) n (%) and the Abdominal pain [3, 15] was 2 (13) n (%). For the same compound, the Chromaturia [3, 15] was 0 (0) n (%), the Death [3, 15] was 0 (0) n (%) and the Diarrhea [3, 15] was 6 (38) n (%). For the same compound, the Fatigue [3, 15] was 3 (19) n (%), the Flatulence [3, 15] was 0 (0) n (%) and the Headache [3, 15] was 4 (25) n (%). For the same compound, the Hepatic enzyme increased [3, 15] was 4 (25) n (%), the Nausea [3, 15] was 2 (13) n (%) and the “Patient with at least 1 AE” value [3, 15] was 15 (94) n (%). For the same compound, the “Serious AEs” value [3, 15] was 0 (0) n (%), the “Severe AEs” value [3, 15] was 0 (0) n (%) and the Somnolence [3, 15] was 5 (31) n (%). The “healthy volunteers with elevations in transaminase levels reported as AEs” value ([3]; trial 17028, of 16) was 25%, the “healthy volunteers reporting AEs” value ([3]; trial 17028, of 16, CBD as multiple doses) was 94% and the “inhibition of CYP2C19” value (CYP2C19 [4]) was “potently inhibits”. For the same compound, the “t ½ with concomitant RIF” value (CYP3A4/2C19 [5]) was “unaffected”, the “inhibition of UGT1A9” value (UGT1A9) was “potently inhibits” and the “clearance with concomitant ITC” value (CYP3A4 [6]) was “unaffected”. The “effect of concomitant steady‐state ITC on exposure” value (CYP3A4 [6]) was “did not affect”, the “t ½ with concomitant ITC” value (CYP3A4 [6]) was “unaffected” and the “AEs leading to withdrawal” value [7, 16] was 0 (0) n (%). For the same compound, the Abdominal pain [7, 16] was 2 (6) n (%), the Chromaturia [7, 16] was 0 (0) n (%) and the Death [7, 16] was 0 (0) n (%). For the same compound, the Diarrhea [7, 16] was 3 (9) n (%), the Fatigue [7, 16] was 2 (6) n (%) and the Flatulence [7, 16] was 0 (0) n (%). For the same compound, the Headache [7, 16] was 6 (19) n (%), the Hepatic enzyme increased [7, 16] was 0 (0) ^c n (%) and the Nausea [7, 16] was 2 (6) n (%). For the same compound, the “Patient with at least 1 AE” value [7, 16] was 20 (63) n (%), the “Serious AEs” value [7, 16] was 0 (0) n (%) and the “Severe AEs” value [7, 16] was 0 (0) n (%). The Somnolence [7, 16] was 3 (9) n (%), the “healthy volunteers reporting AEs” value ([7]; trial 17075, overall, 32 subjects, CBD as two single doses) was 63% and the “healthy volunteers reporting AEs” value ([7]; trial 17075 FLU arm, overall, of 16) was 44%. For the same compound, the “healthy volunteers reporting AEs” value ([7]; trial 17075 ITC arm, overall, of 16) was 81%, the “patients with epilepsy reporting AEs” value ([8]; trial 1428, of 20) was 75% and the Abdominal pain [8, 17] was 1 (6) n (%). The Chromaturia [8, 17] was 0 (0) n (%), the Diarrhea [8, 17] was 6 (38) n (%) and the Fatigue [8, 17] was 1 (6) n (%). The Flatulence [8, 17] was 0 (0) n (%), the Headache [8, 17] was 1 (6) n (%) and the Hepatic enzyme increased [8, 17] was 0 (0) ^d n (%). The Nausea [8, 17] was 3 (19) n (%), the Somnolence [8, 17] was 2 (13) n (%) and the “AEs leading to withdrawal” value [8, 18] was 1 (5) n (%). The Death [8, 18] was 0 (0) n (%), the “Patient with at least 1 AE” value [8, 18] was 15 (75) n (%) and the “Serious AEs” value [8, 18] was 1 (5) n (%). For the same compound, the “Severe AEs” value [8, 18] was 1 (5) n (%), the “inhibition of UGT2B7” value (UGT2B7) was “potently inhibits” and the “AEs leading to withdrawal” value [9, 19] was 6 (8) n (%). For the same compound, the Death [9, 19] was 0 (0) n (%), the “Patient with at least 1 AE” value [9, 19] was 72 (94) n (%) and the “Serious AEs” value [9, 19] was 0 (0) n (%). The “Severe AEs” value [9, 19] was 2 (3) n (%), the “subjects who experienced an AE of rash” value ([9]; trial 1543, of 77, early in the trial) was 12% and the “healthy volunteers who experienced an AE” value ([9]; trial 1543, of 77) was 94%. The “elevations in transaminase levels as AEs or laboratory evaluations” value ([9]; trial 1543, result in words) was “no reports”, the Abdominal pain [9, 20] was 7 (26) n (%) and the Chromaturia [9, 20] was 0 (0) n (%). For the same compound, the Diarrhea [9, 20] was 7 (26) n (%), the Fatigue [9, 20] was 14 (52) n (%) and the Flatulence [9, 20] was 0 (0) n (%). The Headache [9, 20] was 13 (48) n (%), the Hepatic enzyme increased [9, 20] was 0 (0) n (%) and the Nausea [9, 20] was 8 (30) n (%). The Somnolence [9, 20] was 5 (19) n (%), the Abdominal pain [9, 21] was 7 (29) n (%) and the Chromaturia [9, 21] was 0 (0) n (%). For the same compound, the Diarrhea [9, 21] was 13 (54) n (%), the Fatigue [9, 21] was 8 (33) n (%) and the Flatulence [9, 21] was 6 (25) n (%). The Headache [9, 21] was 9 (38) n (%), the Hepatic enzyme increased [9, 21] was 0 (0) n (%) and the Nausea [9, 21] was 6 (25) n (%). For the same compound, the Somnolence [9, 21] was 8 (33) n (%), the Abdominal pain [9, 22] was 7 (27) n (%) and the Chromaturia [9, 22] was 0 (0) n (%). For the same compound, the Diarrhea [9, 22] was 15 (58) n (%), the Fatigue [9, 22] was 14 (54) n (%) and the Flatulence [9, 22] was 1 (4) n (%). For the same compound, the Headache [9, 22] was 8 (31) n (%), the Hepatic enzyme increased [9, 22] was 0 (0) n (%) and the Nausea [9, 22] was 8 (31) n (%). The Somnolence [9, 22] was 7 (27) n (%), the “instances that met Hy’s law criteria for potential drug‐induced liver injury” value [10] was “no instances” and the “suicidal ideation or behavior by C‐SSRS” value [10] was “No suicidal ideation or behavior”. For the same compound, the half-life (CYP3A4/2C19 [11]) was 1950 min, the “patients with epilepsy reporting AEs” value ([12]; trial 1447, of 34) was 68% and the Abdominal pain [12, 23] was 0 (0) n (%). The Chromaturia [12, 23] was 0 (0) n (%), the Diarrhea [12, 23] was 16 (57) n (%) and the Fatigue [12, 23] was 3 (11) n (%). For the same compound, the Flatulence [12, 23] was 0 (0) n (%), the Headache [12, 23] was 0 (0) n (%) and the Hepatic enzyme increased [12, 23] was 0 (0) ^e n (%). The Nausea [12, 23] was 4 (14) n (%), the Somnolence [12, 23] was 1 (4) n (%) and the “AEs leading to withdrawal” value [12, 24] was 2 (6) n (%). For the same compound, the Death [12, 24] was 0 (0) n (%), the “Patient with at least 1 AE” value [12, 24] was 23 (68) n (%) and the “Serious AEs” value [12, 24] was 2 (6) n (%). The “Severe AEs” value [12, 24] was 1 (3) n (%), the “elevations in transaminase levels reported as AEs” value ([12]; trial 1447) was “three” and the half-life (CYP3A4 [13]) was 2.37 days.
